# Screening results (PubChem BioAssay)
# KCNQ1 act: potentiators or activators of KCNQ1 channel, primary screen, cell-based, thallium flux, high-throughput. Potassium voltage-gated channel subfamily KQT member 1 (Homo sapiens), P51787. CHO-K1 KCNQ1, thallium flux FluxOR fluorescence; hits give high values. B-score at 10 µM. 310,000 tested, 0.35% active;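 active = fluorescence ratio B-score, a plate-corrected score, at least three library SD, with initial intensity B-score within 5 SD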
#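 assay system = KCNQ1-transfected CHO-K1 cells | medium = assay buffer with matched DMSO | probe or stimulus = depolarizing K+/Tl+ stimulus, K2SO4 and Tl2SO4 each 12.5 mM in 5x stock | dosing = single dose | incubation = dye 90 min, compound 20 min, room temperature | detection = kinetic FluxOR fluorescence, 10 s baseline plus 110 s post-stimulus | evaluation = ratio B score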
# KCNK3 inh: human KCNK3 channel inhibitors, primary screen, CHO cells, FluxOR thallium flux, B-score. B-score at 10 µM. FluxOR fluorescence; hits give low values. AID 602410, 2012. 340,000 tested, 0.84% active. Potassium channel subfamily K member 3 (Homo sapiens), O14649;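 active = B-score under library mean minus 4 SD, starting fluorescence ratio at most library mean plus 5 SD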;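 also: more negative B-score means stronger inhibition of thallium flux through KCNK3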
# KCNQ1 inh: inhibitors of human KCNQ1 channel, primary screen, cell-based, thallium flux, high-throughput; Potassium voltage-gated channel subfamily KQT member 1 (Homo sapiens), P51787; CHO-K1 KCNQ1, FluxOR thallium flux fluorescence; hits give high values; B-score at 10 µM; 310,000 tested, 1.3% active;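 active = compounds whose thallium flux B-score, printed positive for inhibition, exceeds three library SD while starting fluorescence stays within three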;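 also: channel opened by potassium depolarization with thallium stimulus after 20 min compound exposure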
# hERG protect: hERG rescue from dofetilide block, primary screen, cell-based, CHO-hERG, FluxOR thallium flux, dofetilide IC70; dofetilide IC70 present; activation (rescue from dofetilide block), less the hit threshold, % at 10 µM; 310,000 tested, 0.51% active; Voltage-gated inwardly rectifying potassium channel KCNH2 (Homo sapiens), Q12809;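 active = activation above the mean of controls blocked by dofetilide plus 5 SD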;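 also: thallium influx through hERG after potassium depolarization seen as dye fluorescence rise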
# KCNK9 inh: KCNK9 potassium channel inhibitors, primary screen, HEK293 cells, thallium flux | Potassium channel subfamily K member 9 (Homo sapiens), Q9NPC2 | FluxOR thallium flux fluorescence; hits give low values | B-score at 10 µM | 310,000 tested, 1.2% active | AID 488922, 2010;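 active = ratio B-score over 3 SD below the library mean, with starting fluorescence within 5 SD of its mean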;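 also: negative B-score means less thallium flux so channel inhibition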
# KCNQ1 block val: KCNQ1 potassium channel inhibitors, confirmation, cell-based, Tl flux, duplicate; KCNQ1 cell line, FluxOR thallium flux fluorescence; inhibition, % at 10 µM; shares compounds with KCNQ1 inh; 1,600 tested, 93% active; AID 588353, 2011;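 active = primary screen active, with duplicate mean exceeding buffer control mean plus 3 SD of buffer wells, cut at about 28% in these data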;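 also: 0% = buffer control ratio and 100% = XE991 inhibitor control ratio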
# CHO KCNQ1 ctr: thallium flux effects in parental CHO cells, counter-screen for KCNQ1 inhibitor project, cell-based, Tl flux; parental CHO-K1, FluxOR thallium flux fluorescence ratio; hits give low values; zero means no signal rise above baseline; fluorescence ratio (Tl flux) at 10 µM; shares compounds with KCNQ1 inh; AID 588366, 2011; 1,600 tested, 21% active;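 active = mean of duplicate thallium-flux fluorescence ratios in parental host cells more than 5 SD below the buffer control mean, cut at about 0.38 in these data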;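 also: ratio is peak minus minimum fluorescence divided by baseline fluorescence; actives read low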
# KCNQ1 APC inh: KCNQ1 channel inhibitors, confirmation, orthogonal assay, cell-based, automated electrophysiology | AID 624120, 2012 | calls only at 10 µM | KCNQ1-CHO cells, automated patch clamp current | 490 tested, 20% active | shares compounds with KCNQ1 inh;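 active = KCNQ1 current drop exceeding 3 SD of negative control wells, seen in both duplicate runs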;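 also: steady state current during a 2 s step from -80 to +40 mV; negative values mean current inhibition and positive values mean potentiation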
# KCNQ2 spec: KCNQ2 channel inhibition, selectivity assay for KCNQ1 inhibitor project, cell-based; shares compounds with KCNQ1 inh; KCNQ2 cells, FluxOR thallium flux fluorescence; inhibition, % at 10 µM; 1,600 tested, 71% active; AID 651746, 2012;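 active = mean percent inhibition of the KCNQ2 thallium signal more than 5 SD above the buffer-only control wells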;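 also: KCNQ2 expressed in CHO cells; 0% = buffer control wells and 100% = XE-991 inhibitor control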
# Target sequence (O88943 whole entry, looked up): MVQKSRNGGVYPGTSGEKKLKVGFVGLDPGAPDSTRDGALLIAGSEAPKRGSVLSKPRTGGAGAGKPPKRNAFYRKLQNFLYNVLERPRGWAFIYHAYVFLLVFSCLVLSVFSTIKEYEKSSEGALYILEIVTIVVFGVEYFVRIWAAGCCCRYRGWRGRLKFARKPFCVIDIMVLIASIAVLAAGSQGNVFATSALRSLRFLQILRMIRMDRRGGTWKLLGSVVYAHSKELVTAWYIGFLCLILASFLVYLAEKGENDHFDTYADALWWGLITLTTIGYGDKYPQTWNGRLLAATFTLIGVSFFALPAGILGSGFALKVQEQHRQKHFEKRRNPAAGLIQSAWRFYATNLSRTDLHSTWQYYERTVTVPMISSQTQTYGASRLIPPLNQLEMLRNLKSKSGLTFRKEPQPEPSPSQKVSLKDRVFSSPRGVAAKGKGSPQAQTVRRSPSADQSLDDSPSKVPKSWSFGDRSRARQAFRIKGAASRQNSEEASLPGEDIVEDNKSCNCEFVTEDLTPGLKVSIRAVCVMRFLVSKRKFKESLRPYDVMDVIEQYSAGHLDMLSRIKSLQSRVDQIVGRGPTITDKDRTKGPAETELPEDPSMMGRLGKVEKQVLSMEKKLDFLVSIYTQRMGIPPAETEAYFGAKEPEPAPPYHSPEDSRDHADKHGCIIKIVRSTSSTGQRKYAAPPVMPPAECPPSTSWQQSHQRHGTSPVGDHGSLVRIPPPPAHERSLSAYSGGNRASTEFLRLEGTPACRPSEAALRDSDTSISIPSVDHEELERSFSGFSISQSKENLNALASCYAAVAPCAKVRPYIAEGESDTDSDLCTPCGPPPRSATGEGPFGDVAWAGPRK
# KCNQ1 KCNE1 spec: KCNQ1/KCNE1 channel inhibition, selectivity assay for KCNQ1 inhibitor project, CHO-K1 cells, thallium flux, FluxOR. AID 652147, 2013. shares compounds with KCNQ1 inh. inhibition, % at 10 µM. FluxOR thallium flux fluorescence. 1,600 tested, 77% active;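 active = mean percent inhibition of duplicate wells above the buffer-only control mean plus 3 SD of those controls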;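 also: 0% = buffer only wells and 100% = XE-991 inhibitor control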
# * = called active by the depositor; i = inactive; / = no result given; + = active, no number. This is a sample that favours compounds with a hit; in the whole collection about 3.1% have one here.
SMILES,KCNQ1 act,KCNK3 inh,KCNQ1 inh,hERG protect,KCNK9 inh,KCNQ1 block val,CHO KCNQ1 ctr,KCNQ2 spec,KCNQ1 KCNE1 spec,others
CCOc1cc2c3c(c1)C1(Nc4ccccc4S1)C(=O)N3C(C)(C)CC2C (stereo unspecified),i,i,8*,-11,i,96*,0.48,i,77%*,KCNQ1 APC inh=i
O=C(CCC1CCCCC1)Nc1nnc(C(F)(F)F)s1,i,i,6*,0,i,64*,0.54,i,34%*,
Cc1cc2c(cc(C(=O)OCC(=O)NC3CCCCC3)n2C)o1,/,i,/,/,/,/,/,/,/,
Cc1cccc(C)c1OCC(O)CN(Cc1ccccc1O)C1CCCCC1 (stereo unspecified),i,i,7*,-17,i,94*,0.42,114%*,55%*,KCNQ1 APC inh=+
COC1=C/C(=C/c2c(N)n3nc(-c4ccc(C)cc4)sc3nc2=O)C=CC1=O,/,i,/,/,/,/,/,/,/,
Cc1nc(NC(=O)CC(C)C)sc1-c1csc(Nc2ccc(Cl)cc2Cl)n1,i,i,i,-14,i,/,/,/,/,
CCn1c(=NC(=O)C2COc3ccccc3O2)sc2c(C)ccc(OC)c21 (stereo unspecified),i,i,7*,-16,-8*,85*,0.39,110%*,121%*,
Cc1ccc(S(=O)(=O)Nc2ccccc2C=Nc2cccc(C)c2C)cc1,i,i,i,-5,i,/,/,/,/,
Cc1cc(C)cc(C(=O)Nc2ccc(NC(=O)c3cccs3)cc2)c1,i,i,i,-7,i,/,/,/,/,
CC(C)C[C@H]1CNC(=O)C(=O)N1CC1CCN(CCc2ccc(-c3ccccc3)cc2)CC1,/,i,/,/,/,/,/,/,/,
COc1ccc2ccccc2c1/C=N\n1c(C)cc(C)c(C(N)=O)c1=O,i,i,i,-1,i,/,/,/,/,
CSc1cccc(NC(=O)Nc2ccc(Cl)cc2)c1,i,i,17*,-17,i,68*,0.39,61%*,44%*,
CCCC[C@@H]1C[C@H]1[C@@H](NC(=O)c1ccco1)c1ccc(Cl)cc1,i,i,i,-9,i,/,/,/,/,
O=C(O)c1ccccc1NC(=O)c1cc(-c2ccccc2)nc2ccccc12,i,i,7*,-31,i,70*,0.48,82%*,120%*,
Cc1cccc(CNC(=O)c2ccc3c(c2)N(C)CCS3)c1,i,i,i,-11,i,/,/,/,/,
Cc1cccc(OCCC(=O)OCC(=O)Nc2c(C)nn(-c3ccccc3)c2C)c1,i,i,10*,-20,i,32*,0.47,64%*,36%*,
COc1ccc(C(=O)C2CCCN(Cc3cc(Cl)ccc3O)C2)c(OC)c1 (stereo unspecified),i,i,6*,-13,i,62*,0.41,122%*,86%*,
O=C(Nc1ccc(F)cc1F)C1CCN(C(=O)c2ccc(Br)cc2)CC1,i,i,i,-7,i,/,/,/,/,
O=C(Oc1ccc(C(=S)N2CCOCC2)cc1Cl)c1ccccc1F,i,i,i,-3,i,/,/,/,/,
COc1ccc(S(=O)(=O)N(C)C)cc1NCC(=O)Nc1ccc(F)cc1F,i,i,i,-6,i,/,/,/,/,
CCOc1ccc2noc3c2c1C(=O)c1ccccc1-3,i,i,32*,-48,i,+,0.018*,i,i,
CN(C1CCCCC1)S(=O)(=O)c1ccc(NC(=O)c2ccc(Br)o2)cc1,i,i,7*,-9,-8*,132*,0.42,115%*,193%*,KCNQ1 APC inh=i
CCc1ccc(-c2nc(SCC(=O)N(CC)C3CCS(=O)(=O)C3)n[nH]2)cc1 (stereo unspecified),i,i,i,-2,i,/,/,/,/,
CC1=CCC2C(=O)N(c3cccc(C(=O)Nc4ccccc4Cl)c3)C(=O)C2C1 (stereo unspecified),i,i,i,-4,i,/,/,/,/,
CCN(CC)C(=O)c1sc2nc(-c3cccs3)cc(-c3cccs3)c2c1N,i,i,7*,-15,-9.3*,/,/,/,/,
SMILES,KCNQ1 act,KCNK3 inh,KCNQ1 inh,hERG protect,KCNK9 inh,KCNQ1 block val,CHO KCNQ1 ctr,KCNQ2 spec,KCNQ1 KCNE1 spec,others
CCN(CC)c1nc2ccccc2n(Cc2cccc(OC)c2)c1=O,i,i,6*,-6,i,109*,0.4,99%*,170%*,KCNQ1 APC inh=i
N#C/C(=C(/O)c1ccco1)c1nc2ccccc2s1,i,i,i,-9,i,/,/,/,/,
CSc1ncccc1C(=O)NCC(c1cccs1)N1CCOCC1 (stereo unspecified),i,i,i,-5,i,/,/,/,/,
CCNc1c2c3c(cccc3n(C)c1=O)C(=O)c1ccccc1-2,i,/,i,-44,i,/,/,/,/,
O=C(O)c1cc(S(=O)(=O)N2CC=C(c3ccccc3)CC2)ccc1O,/,i,/,/,/,/,/,/,/,
COc1ccccc1N(CC(=O)NC1CCCCC1)C(=O)CNC(=O)c1cccs1,i,i,i,-2,i,/,/,/,/,
O=C(c1cc(-c2ccc(Cl)cc2)n(-c2cc(Cl)ccc2Cl)n1)N1CCOCC1,i,i,7*,-7,i,62*,0.48,81%*,86%*,
O=C(c1cc2ccccc2o1)N(Cc1ccco1)Cc1cccs1,i,i,7*,-20,i,120*,0.36*,91%*,190%*,
CN1/C(=C\C(=O)Nc2ccc(Cl)cc2)C(C)(C)c2ccccc21,i,i,10*,-24,-7.2*,99*,0.49,116%*,48%*,KCNQ1 APC inh=i
COc1cccc(OC)c1NC(=O)C1CCCN1C(=O)Nc1cccc(Cl)c1 (stereo unspecified),i,i,i,-4,i,/,/,/,/,
O=C(CNc1ccc(Cl)c(C(F)(F)F)c1)N1CCN(S(=O)(=O)c2ccccc2)CC1,/,i,/,/,/,/,/,/,/,
